Measurements collected from several papers.
Lines come from different studies, so protocols differ. pEC50, pIC50: −log10 of the molar value. In brackets after ≈: the same amount, converted by molar mass.

Structure (SMILES)	organism	test	test system	setting	endpoint	result
Cc1ccc(C)n1-c1ccc(-c2n[nH]c(=S)[nH]2)cc1	Saccharomyces cerevisiae	microbial growth, broth dilution	ATCC9763	–	MIC	> 500 µg/mL
Nc1ccn([C@@H]2CS[C@H](CO)O2)c(=O)n1	Hepatitis B virus	viral replication, qPCR	HepG2.2.15	6 days	pIC50	5.13
CC1(C)OB(c2ccc(CNS(=O)(=O)c3cc(C(=O)Nc4cc(F)c(F)c(F)c4)ccc3F)cc2)OC1(C)C	Hepatitis B virus	viral replication, inhibitor, qPCR	HePAD38	6 days	pEC50	6.31
O=C(O)CNc1ccc(-c2nc(-c3ccc(Oc4ccccc4)cc3)no2)cc1	Clostridioides difficile	microbial growth, broth dilution	–	48 h	MIC	13 µg/mL (≈ 33.6 µM)
Cc1ccc(C)n1-c1ccc(-c2nnc(-c3ccccc3[N+](=O)[O-])[nH]2)cc1	Saccharomyces cerevisiae	microbial growth, broth dilution	ATCC9763	–	MIC	31.2 µg/mL (≈ 87 µM)
O=C(N/N=C/c1ccc([N+](=O)[O-])o1)c1ccc(O)cc1	Aliivibrio fischeri	microbial growth	–	–	MIC90	7.8 µg/mL (≈ 28.3 µM)
O=C(O)CCc1ccccc1Oc1ccc(-c2noc(-c3ccc(O)cc3)n2)cc1	Clostridioides difficile	microbial growth, broth dilution	–	48 h	MIC	4 µg/mL (≈ 9.94 µM)
O=C(Nc1cc(F)c(F)c(F)c1)c1ccc(F)c(S(=O)(=O)NCc2ccc(B(O)O)cc2)c1	Hepatitis B virus	viral replication, inhibitor, qPCR	HePAD38	6 days	pEC50	6.42
Cl.NCCc1ccccc1Oc1ccc(-c2noc(-c3ccc(O)cc3)n2)cc1	Clostridioides difficile	microbial growth, broth dilution	–	48 h	MIC	8 µg/mL
COc1c(N2C[C@@H]3CCCN[C@@H]3C2)c(F)cc2c(=O)c(C(=O)O)cn(C3CC3)c12	Aliivibrio fischeri	microbial growth	–	–	MIC90	0.06 µg/mL (≈ 0.149 µM)
